Series [1] addresses T1, Cannabinoid receptor 1 (Homo sapiens, UniProt P21554). The experiment in a line: Displacement of [3H]CP,55-940 from recombinant human CB1 receptor expressed in HEK293 EBNA cell membranes after 90 mins by microbeta scintillation counting method.
Series [2] has as its target T2, Cannabinoid receptor 2 (Homo sapiens, UniProt P34972). The series can be described thus: Displacement of [3H]CP,55-940 from recombinant human CB2 receptor expressed in HEK293 EBNA cell membranes at 40 uM after 90 mins by microbeta scintillation counting method relative to control. Put shortly:
(§1)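 Competition binding with [³H]-CP55,940 on human CB₁R or CB₂R transfected into HEK293 EBNA cells; each compound screened once at 40 µM for percent displacement of radioligand.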
(In general: In a radioligand displacement assay an active substance lowers the binding of a labelled ligand.)

Series [3] addresses T2, Cannabinoid receptor 2. The experiment in a line: Displacement of [3H]CP,55-940 from recombinant human CB2 receptor expressed in HEK293 EBNA cell membranes after 90 mins by microbeta scintillation counting method.
Series [4] addresses T1, Cannabinoid receptor 1. The series can be described thus: Displacement of [3H]CP,55-940 from recombinant human CB1 receptor expressed in HEK293 EBNA cell membranes at 40 uM after 90 mins by microbeta scintillation counting method relative to control. The essentials:
as §1

The target of series [5] is T1, Cannabinoid receptor 1. The series can be described thus: Antagonist activity at human CB1 receptor expressed in CHO cell membranes assessed as reduction in GTPgammaS binding after 30 mins by microbeta counting method. The format is functional, cell-based. On the technique in general: Binding of GTPγS marks nucleotide exchange on a G protein.
Series [6] has as its system Mus musculus. The series can be described thus: Analgesic effect in mouse assessed as elevation in latency response at 2.5 mg/kg measured after 5 mins by hot plate test. In kind it is functional, organism-based. The essentials:
(§2)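 Hot-plate test in mice, read as latency to respond to the painful stimulus. Test agent at 2.5 mg/kg was given alone or with the cannabinoid agonist Δ9-THC at 5 mg/kg. […] 7-9 mice per group; means SEM; one-way ANOVA with Student-Newman-Keuls test.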

In series [7] the test system is Mus musculus. The experiment in a line: Analgesic effect in mouse assessed as elevation in latency response at 1 mg/kg measured after 5 mins by hot plate test. In kind it is functional, organism-based. In general terms: Thermal pain tests record how soon the animal reacts.
The subject of series [8] is Mus musculus. The series can be described thus: Reversal of delta9-THC-induced analgesic effect in mouse assessed as reduction in delta9-THC-induced elevation in latency response at 2.5 mg/kg measured after 5 mins by hot plate test. In kind it is organism-based. Particulars: in vivo. Put shortly: as §2

Molecules are shown by their SMILES. Activity calls are given as the source filed them. The rule behind the calls is not given here.

T1 sequence (P21554 whole entry): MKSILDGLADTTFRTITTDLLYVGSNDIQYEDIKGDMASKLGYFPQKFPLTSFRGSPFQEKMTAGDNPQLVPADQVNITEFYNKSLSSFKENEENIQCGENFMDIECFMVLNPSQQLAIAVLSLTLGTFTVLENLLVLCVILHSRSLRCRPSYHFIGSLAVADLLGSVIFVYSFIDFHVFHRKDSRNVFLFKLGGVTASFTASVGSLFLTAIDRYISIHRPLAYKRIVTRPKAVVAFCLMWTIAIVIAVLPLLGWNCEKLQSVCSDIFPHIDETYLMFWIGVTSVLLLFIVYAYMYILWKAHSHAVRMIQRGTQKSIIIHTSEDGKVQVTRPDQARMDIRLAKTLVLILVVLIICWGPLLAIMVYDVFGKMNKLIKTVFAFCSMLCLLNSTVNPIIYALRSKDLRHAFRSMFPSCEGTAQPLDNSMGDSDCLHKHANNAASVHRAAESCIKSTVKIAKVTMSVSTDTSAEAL
T2 sequence (P34972 whole entry): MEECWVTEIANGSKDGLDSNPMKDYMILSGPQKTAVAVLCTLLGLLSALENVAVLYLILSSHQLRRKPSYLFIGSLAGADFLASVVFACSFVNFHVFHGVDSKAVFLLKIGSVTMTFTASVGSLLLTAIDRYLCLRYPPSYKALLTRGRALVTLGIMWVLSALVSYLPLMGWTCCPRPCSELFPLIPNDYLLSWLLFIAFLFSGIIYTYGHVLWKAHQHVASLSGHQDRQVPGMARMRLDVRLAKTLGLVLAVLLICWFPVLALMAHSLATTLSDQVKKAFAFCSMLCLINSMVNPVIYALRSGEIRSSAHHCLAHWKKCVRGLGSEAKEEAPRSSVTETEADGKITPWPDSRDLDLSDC

By Ki is commonly meant the equilibrium dissociation constant of an inhibitor or competing ligand from its target. What is called inhibition is the relative decrease from the control value, in per cent. Turning to `Cc1ccc(-c2cc(S(=O)(=O)NC3CCCC3)nnc2-c2ccc(C)cc2)cc1`, the Ki at Cannabinoid receptor 1 [1] (read-out: Ki) is 1.46 µM; on Cannabinoid receptor 2 [3] (read-out: Ki), above 40 µM. The figures for the inhibition at Cannabinoid receptor 2 [2] and at Cannabinoid receptor 1 [4] were below 70% and above 70%, respectively.
What is called IC50 is the concentration that inhibits the measured activity by half. In the case of `Cc1ccc(-c2cc(S(=O)(=O)NC3CC4CC(C3C)C4(C)C)nnc2-c2ccc(C)cc2)cc1` (centres undefined), the figures for the Ki on Cannabinoid receptor 1 [1] (read-out: Ki) and on Cannabinoid receptor 2 [3] (read-out: Ki) were 0.0732 µM and above 40 µM, respectively. In addition, the inhibition at Cannabinoid receptor 2 [2] is below 70%; on Cannabinoid receptor 1 [4], above 70%. In addition, on Cannabinoid receptor 1 [5], the IC50 turned out to be 0.55 µM.
Turning to `Cc1ccc(-c2cc(SNC3CCCCC3)nnc2-c2ccc(C)cc2)cc1`, the Ki entry at Cannabinoid receptor 1 [1] and on Cannabinoid receptor 2 [3] was “Nd(Insoluble)” each time.
Consider `Cc1ccc(-c2cc(SNC3CC4CC(C3C)C4(C)C)nnc2-c2ccc(C)cc2)cc1` (centres undefined), for which the figures for the Ki at Cannabinoid receptor 1 [1] (read-out: Ki) and on Cannabinoid receptor 2 [3] (read-out: Ki) were 0.0755 µM and above 40 µM, respectively. Moreover, the outcome with Mus musculus [6] was inactive. For the same compound, the inhibition was below 70% on Cannabinoid receptor 2 [2] and above 70% at Cannabinoid receptor 1 [4]. In addition, the IC50 on Cannabinoid receptor 1 [5] stood at 0.182 µM.
`Cc1ccc(-c2cc(S(=O)(=O)NC3CCCCC3)nnc2-c2ccc(C)cc2)cc1`: the Ki is 3.6 µM on Cannabinoid receptor 1 [1] (read-out: Ki) and above 40 µM at Cannabinoid receptor 2 [3] (read-out: Ki). For the same compound, the inhibition was below 70% at Cannabinoid receptor 2 [2] and above 70% at Cannabinoid receptor 1 [4].
Regarding `Cc1c(C(=O)NN2CCCCC2)nn(-c2ccc(Cl)cc2Cl)c1-c1ccc(Cl)cc1`, the result with Mus musculus [7] was inactive.
For the compound `Cc1ccc(-c2cc(S(=O)(=O)NC3CCCCCC3)nnc2-c2ccc(C)cc2)cc1`, the Ki at Cannabinoid receptor 1 [1] (read-out: Ki) is 0.8 µM; on Cannabinoid receptor 2 [3] (read-out: Ki) it was above 40 µM. Further, the inhibition at Cannabinoid receptor 2 [2] is below 70%; at Cannabinoid receptor 1 [4], above 70%.
For the compound `Cc1ccc(-c2cc(SNCCN3CCOCC3)nnc2-c2ccc(C)cc2)cc1`, the inhibition is below 70% at Cannabinoid receptor 2 [2] and above 70% at Cannabinoid receptor 1 [4]. Moreover, the Ki on Cannabinoid receptor 2 [3] (read-out: Ki) is above 40 µM.
`Cc1ccc(-c2cc(SNC3CCCCCC3)nnc2-c2ccc(C)cc2)cc1`: the Ki on Cannabinoid receptor 1 [1] (read-out: Ki) is 0.609 µM; at Cannabinoid receptor 2 [3] (read-out: Ki) it was above 40 µM. Moreover, the values for the inhibition at Cannabinoid receptor 2 [2] and at Cannabinoid receptor 1 [4] were below 70% and above 70%, respectively.
As for `Cc1ccc(-c2cc(SNC3CCCC3)nnc2-c2ccc(C)cc2)cc1`, the Ki is 0.724 µM on Cannabinoid receptor 1 [1] (read-out: Ki) and above 40 µM at Cannabinoid receptor 2 [3] (read-out: Ki). Moreover, the inhibition is below 70% at Cannabinoid receptor 2 [2] and above 70% at Cannabinoid receptor 1 [4].
With `Cc1ccc(-c2cc(SNC3C4(C)CCC(C4)C3(C)C)nnc2-c2ccc(C)cc2)cc1` (centres undefined), the inhibitory constant (Ki) was 0.247 µM at Cannabinoid receptor 1 [1] (read-out: Ki) and above 40 µM at Cannabinoid receptor 2 [3] (read-out: Ki). Also, the results for the inhibition on Cannabinoid receptor 2 [2] and at Cannabinoid receptor 1 [4] were below 70% and above 70%, respectively.
For `Cc1ccc(-c2cc(SNCC3CCC4CC3C4(C)C)nnc2-c2ccc(C)cc2)cc1` (centres undefined), the values for the Ki at Cannabinoid receptor 1 [1] (read-out: Ki) and on Cannabinoid receptor 2 [3] (read-out: Ki) were 1.25 µM and above 40 µM, respectively. In addition, the inhibition on Cannabinoid receptor 2 [2] is below 70%; on Cannabinoid receptor 1 [4], above 70%.
For the compound `Cc1ccc(-c2cc(SNC3CC4CCC3(C)C4(C)C)nnc2-c2ccc(C)cc2)cc1` (centres undefined), the Ki was 0.0446 µM on Cannabinoid receptor 1 [1] (read-out: Ki) and above 40 µM on Cannabinoid receptor 2 [3] (read-out: Ki). The results for the inhibition on Cannabinoid receptor 2 [2] and at Cannabinoid receptor 1 [4] were below 70% and above 70%, respectively. Besides, at Cannabinoid receptor 1 [5], the IC50 was determined as 0.249 µM.
Regarding `Cc1ccc(-c2cc(S(=O)(=O)NC3CC(C)CCC3C(C)C)nnc2-c2ccc(C)cc2)cc1` (centres undefined), the Ki is above 10 µM on Cannabinoid receptor 1 [1] (read-out: Ki) and above 40 µM at Cannabinoid receptor 2 [3] (read-out: Ki). The inhibition was below 70% on Cannabinoid receptor 2 [2] and above 70% at Cannabinoid receptor 1 [4].
Take `Cc1ccc(Cn2nc(-c3ccc(C)cc3)cc(S(=O)(=O)NC3CCCCCC3)c2=O)cc1`: the Activity result in the series on Mus musculus [8] is given as “Toxic”. Further, the results for the Ki on Cannabinoid receptor 1 [1] (read-out: Ki) and on Cannabinoid receptor 2 [3] (read-out: Ki) were 1.19 µM and 2.55 µM, respectively. Besides, the values for the inhibition at Cannabinoid receptor 2 [2] and at Cannabinoid receptor 1 [4] were below 70% and above 70%, respectively.
`Cc1ccc(-c2cc(S(=O)(=O)NC3CC4CCC3(C)C4(C)C)nnc2-c2ccc(C)cc2)cc1` (centres undefined): the Ki at Cannabinoid receptor 1 [1] (read-out: Ki) was 1.29 µM; at Cannabinoid receptor 2 [3] (read-out: Ki), above 40 µM. The figures for the inhibition on Cannabinoid receptor 2 [2] and on Cannabinoid receptor 1 [4] were below 70% and above 70%, respectively.
In the case of `Cc1ccc(Cn2nc(-c3ccc(C)cc3)cc(SNC3CCCCCC3)c2=O)cc1`, the inhibitory constant (Ki) on Cannabinoid receptor 1 [1] (read-out: Ki) and at Cannabinoid receptor 2 [3] (read-out: Ki) was above 40 µM each time. Also, the inhibition result on Cannabinoid receptor 2 [2] and at Cannabinoid receptor 1 [4] was “inactive” in each case.
Turning to `Cc1ccc(-c2cc(S(=O)(=O)NCC3CCC4CC3C4(C)C)nnc2-c2ccc(C)cc2)cc1` (centres undefined), the inhibitory constant (Ki) at Cannabinoid receptor 1 [1] (read-out: Ki) is above 10 µM; on Cannabinoid receptor 2 [3] (read-out: Ki), above 40 µM. For the same compound, the inhibition on Cannabinoid receptor 2 [2] was below 70%; on Cannabinoid receptor 1 [4] it was above 70%.
As to `Cc1ccc(-c2cc(SNCC34CC5CC(CC(C5)C3)C4)nnc2-c2ccc(C)cc2)cc1`, the Ki is 0.857 µM at Cannabinoid receptor 1 [1] (read-out: Ki) and above 40 µM on Cannabinoid receptor 2 [3] (read-out: Ki). Also, the inhibition is below 70% on Cannabinoid receptor 2 [2] and above 70% at Cannabinoid receptor 1 [4].
Take `Cc1ccc(-c2cc(SNC3CC(C)CCC3C(C)C)nnc2-c2ccc(C)cc2)cc1` (centres undefined): the Ki at Cannabinoid receptor 1 [1] (read-out: Ki) is 0.708 µM; on Cannabinoid receptor 2 [3] (read-out: Ki), above 40 µM. Moreover, the inhibition was below 70% at Cannabinoid receptor 2 [2] and above 70% at Cannabinoid receptor 1 [4].

Values taken from ChEMBL document CHEMBL4184183, “Novel sulfenamides and sulfonamides based on pyridazinone and pyridazine scaffolds as CB1 receptor ligand antagonists” (Bioorg Med Chem, 2018).
